Active and inactive are the calls of the source.
Legend:
[1] = Drug recovery in CD1 mouse plasma after 6 hrs by LC-ESI MS analysis; type: ADME, cell-free; conditions: read-out: Drug recovery
Mus musculus = assay: Antitumor activity against mouse KPC cells allografted in […] C57BI/6 mouse assessed as mean survival time at 50 mg/kg, ip administered daily for 5 days per week for 1 month starting on day 7 post implantation (reference value: 29.5 days); type: functional, organism-based
[2] = molecular target: Signal transducer and activator of transcription 3 (Homo sapiens) (UniProt P40763); assay: Inhibition of STAT3 phosphorylation at Y705 residue in human BTSC 147EF cells at 2 uM after 3 to 24 hrs by Western blot method; type: cell-based
Signal transducer and activator of transcription 3 (Homo sapiens), sequence (P40763 whole entry): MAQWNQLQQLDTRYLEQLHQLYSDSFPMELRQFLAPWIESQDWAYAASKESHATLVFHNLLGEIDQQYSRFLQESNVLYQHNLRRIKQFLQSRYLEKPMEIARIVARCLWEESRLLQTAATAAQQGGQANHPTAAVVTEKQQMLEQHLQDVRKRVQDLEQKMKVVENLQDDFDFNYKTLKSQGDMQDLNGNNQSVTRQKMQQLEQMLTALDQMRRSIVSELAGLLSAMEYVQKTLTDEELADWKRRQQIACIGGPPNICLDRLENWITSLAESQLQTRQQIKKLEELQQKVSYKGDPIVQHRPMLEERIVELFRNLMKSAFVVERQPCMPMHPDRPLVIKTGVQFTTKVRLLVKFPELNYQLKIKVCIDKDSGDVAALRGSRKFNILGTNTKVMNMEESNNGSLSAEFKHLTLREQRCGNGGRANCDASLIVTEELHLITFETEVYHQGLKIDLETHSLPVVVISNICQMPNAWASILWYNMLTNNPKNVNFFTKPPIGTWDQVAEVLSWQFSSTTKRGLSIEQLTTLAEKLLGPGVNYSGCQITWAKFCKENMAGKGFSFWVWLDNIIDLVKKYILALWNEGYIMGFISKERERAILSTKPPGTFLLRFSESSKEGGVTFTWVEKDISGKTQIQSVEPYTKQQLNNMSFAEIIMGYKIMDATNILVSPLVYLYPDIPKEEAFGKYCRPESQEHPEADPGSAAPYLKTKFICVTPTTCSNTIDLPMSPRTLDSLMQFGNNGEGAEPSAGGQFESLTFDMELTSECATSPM
Summary of the method: (§1)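 BTSCs dissociated to single cells and treated with drug or DMSO. Lysed in RIPA buffer with protease inhibitors. 20 μg lysate run on SDS-PAGE and transferred to nitrocellulose. Blocked in 5% milk, primary antibody overnight at 4 °C, then HRP secondary for 1 h.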

Panc1005 [3] = assay: Cytotoxicity against human Panc 10.05 cells assessed as reduction in tumor spheroid intensity after 72 hrs by Alamar Blue assay; type: functional, cell-based; conditions: Panc1005, 72 h
Summary of the method: (§2)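 3D spheroids of patient-derived PDAC cells (tomato red) alone or with CAF19 cells, plus CAF cultures. Imaging read-outs: area is the μ2 of objects above a tomato red intensity threshold; intensity is summed red or green pixel fluorescence after background removal. n = 3–5.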

MOLM-13 = assay: Cytotoxicity against human MOLM13 cells at 50 uM after 72 hrs by CellTiter-Blue assay; type: functional, cell-based
Summary of the method: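 Cells in 10% FBS medium, 10 000 cells/well, treated 24 h after plating. Twofold dilution series from a 50.0 μM top dose to 0.097656 μM, in triplicate, 0.5% DMSO vehicle. 72 h at 37 °C, 5% CO2. CellTiter-Blue for 1–4 h, fluorescence 560/590 nm. IC50 by nonlinear regression.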

[4] = Cytotoxicity against human […] cells assessed as reduction in tumor spheroid intensity after 72 hrs by Alamar Blue assay; type: cell-based; summary of the method: as §2
[5] = Cytotoxicity against human Pa02C monolayer cells assessed as reduction in tumor spheroid intensity after 72 hrs by Alamar Blue assay; type: functional, cell-based
Summary of the method: (§3)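 Monolayer proliferation of STR-authenticated, mycoplasma-checked patient-derived PDAC lines and mouse KPC cells. Plated at 2000 cells/well, treated 72 h, read by alamarBlue. At least triplicate, n = 3–5.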

[6] = molecular target: Signal transducer and activator of transcription 3 (Homo sapiens) (UniProt P40763); assay: Inhibition of STAT3 phosphorylation at S727 residue in human BTSC 100EF cells at 1 to 10 uM after 24 hrs by Western blot method; type: cell-based; summary of the method: as §1
Panc1005 [7] = assay: Cytotoxicity against human Panc 10.05 monolayer cells assessed as reduction in tumor spheroid intensity after 72 hrs by Alamar Blue assay; type: functional, cell-based; conditions: Panc1005, 72 h; summary of the method: as §3
[8] = Half life in ICR/CD1 mouse hepatocytes at 1 uM up to 120 mins by LC-MS/MS analysis; type: ADME, cell-based, Hepatocyte; conditions: 2 h
[9] = molecular target: Signal transducer and activator of transcription 3 (Homo sapiens) (UniProt P40763); assay: Inhibition of STAT3 phosphorylation at Y705 residue in human BTSC 143EF cells at 1 to 10 uM after 24 hrs by Western blot method; type: cell-based; summary of the method: as §1
Histone deacetylase 11 = molecular target: T1, Histone deacetylase 11 (Homo sapiens, UniProt Q96DB2); assay: Inhibition of recombinant human HDAC11 expressed in SF9 baculoviral system using FAM-labeled acetylated peptide as substrate by EMSA
T1 sequence (Q96DB2 whole entry): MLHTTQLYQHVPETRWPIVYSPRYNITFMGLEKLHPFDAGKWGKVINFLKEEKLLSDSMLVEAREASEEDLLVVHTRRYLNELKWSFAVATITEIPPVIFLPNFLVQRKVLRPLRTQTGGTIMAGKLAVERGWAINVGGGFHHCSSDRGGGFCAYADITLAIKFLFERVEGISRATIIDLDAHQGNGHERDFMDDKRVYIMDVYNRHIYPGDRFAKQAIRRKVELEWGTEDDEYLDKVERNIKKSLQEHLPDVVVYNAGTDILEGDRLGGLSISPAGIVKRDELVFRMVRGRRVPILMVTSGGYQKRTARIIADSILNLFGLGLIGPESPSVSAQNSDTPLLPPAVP
Summary of the method: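 Full-length human HDAC11 (Sf9-expressed), 10 nM final, in 100 mM HEPES pH 7.5, 25 mM KCl, 0.1% BSA, 0.01% Triton X-100, 1% DMSO. FAM-acetylated peptide substrate at 100 μM, mobility-shift read-out. Product/(substrate + product) converted to % inhibition. IC50 from a four-parameter fit; dose-response spans 12 threefold dilutions from 30.0 μM.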

[10] = Drug uptake in NSG mouse serum at 20 mg/kg, ip administered as single dose and measured at 2 hrs by HPLC-MS/MS analysis; type: ADME, organism-based; conditions: read-out: Drug uptake
Summary of the method: (§4)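 NSG mice given a single 20 mg/kg IP dose in Cremophor EL/EtOH (1:1, 4% final volume)/sterile saline. Tail-vein blood at 0.5, 1, 2, 4, 8 and 24 h, n = 2. Drug quantified in serum/plasma. Half-life and clearance calculated assuming 100% bioavailability.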

[11] = Toxicity in NSG mouse assessed as body weight loss at 60 mg/kg, ip administered daily for 4 to 5 days; type: organism-based; conditions: in vivo
Summary of the method: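 NSG mice were dosed IP daily across a range of doses for 4–5 days (n = 6). Animals were weighed before and after dosing, and toxicity was scored as percentage body-weight loss.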

Homo sapiens = species: Homo sapiens; assay: Cytotoxicity against human D425 cells at 39 nM after 72 hrs by Presto Blue assay; type: functional, cell-based
Summary of the method: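 D425 and D458 medulloblastoma cells in DMEM high glucose with 20% FBS, seeded at 1000 cells/well in medium with 1% FBS. Twofold dilutions from 20 μM down to 39 nM. Exposed 3 days at 37 °C. Presto Blue added about 4 h before fluorescence read (540–570 nm). IC50 from % viability versus log concentration.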

[12] = Clearance in NSG mouse at 20 mg/kg, ip administered as single dose by HPLC-MS/MS analysis; type: ADME, organism-based; conditions: in vivo; summary of the method: as §4

SMILES: CC(C)(C)c1ccc(CN(C(=O)CN(Cc2c(F)c(F)c(F)c(F)c2F)S(=O)(=O)c2ccc(F)cc2)c2ccc(C(=O)NO)cc2)cc1
- remaining at 6 h [1]: 16 to 20%
- Activity (Mus musculus): inactive
- inhibition [2]: inactive
- IC50 (Panc1005 [3]): 0.6 µM
- Activity (MOLM-13): Active
- IC50 [4]: 3.4 to 4.5 µM
- IC50 [5]: 4.6 µM
- inhibition [6]: inactive
- IC50 (Panc1005 [7]): 3.9 µM
- t1/2 [8]: 38.5 min
- inhibition [9]: inactive
- IC50 (Histone deacetylase 11): 0.636 µM
- concentration at 2 h [10]: 5390 ng/mL
- Activity [11]: Non-Toxic
- Activity (Homo sapiens): Active
- CL/F [12]: 0.0667 mL/min

From ChEMBL document CHEMBL4400543, “Identification and Characterization of AES-135, a Hydroxamic Acid-Based HDAC Inhibitor That Prolongs Survival in an Orthotopic Mouse Model of Pancreatic Cancer” (J Med Chem, 2019)
